Measurements: the M2OR odorant receptor database
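Note: active if original authors judged signal statistically different from baseline.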

These molecules were tested against T1, OR10S1 (Homo sapiens) (UniProt Q8NGN2). Details: stereoisomer not certain.
T1 sequence (whole entry): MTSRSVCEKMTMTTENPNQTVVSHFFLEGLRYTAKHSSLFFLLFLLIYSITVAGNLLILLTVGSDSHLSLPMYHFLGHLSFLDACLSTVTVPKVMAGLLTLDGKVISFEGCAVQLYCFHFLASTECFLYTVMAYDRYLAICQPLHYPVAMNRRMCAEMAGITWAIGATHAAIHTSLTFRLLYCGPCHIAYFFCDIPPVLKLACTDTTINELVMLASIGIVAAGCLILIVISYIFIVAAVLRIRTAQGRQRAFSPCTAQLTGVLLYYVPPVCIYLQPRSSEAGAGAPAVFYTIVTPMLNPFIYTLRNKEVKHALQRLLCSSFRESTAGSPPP
In short: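 Transient luciferase assays in mammalian cell lines were common, though methods varied by source. The values come from published papers and their supplementary material, with extra details from the original authors when needed. Responsive refers to a measured signal the original authors judged statistically different from baseline, and non-responsive (inactive) to the remainder.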
For `CCCCCCCC(=O)OC`, the “odorant receptor agonist call” value was “inactive”. In the case of `CC(=O)O`, the “odorant receptor agonist call” value is reported as “inactive”. In the case of `CCCCCCCCCCCCCCCC(=O)[O-].[H+]`, the “odorant receptor agonist call” value is reported as “inactive”. In the case of `CC(O)C(=O)[O-].[H+]` (stereo not given), the “odorant receptor agonist call” value is reported as “inactive”. `CCCCCCCCCCCCCC(=O)OC` was tested, and the “odorant receptor agonist call” value was “inactive”. `CCCCCCCCCCCCO` was tested, and the “odorant receptor agonist call” value was “active”. In the case of `CCCCCCCCCCCCCCC(=O)O`, the “odorant receptor agonist call” value is reported as “inactive”. For `Cc1cnc(C)cn1`, the “odorant receptor agonist call” value was “inactive”. With `CC(C)=CCCC(C)=CCCC(C)=CCO` the “odorant receptor agonist call” value was “inactive”. For `CCCC(=O)CC`, the “odorant receptor agonist call” value was “inactive”. For `CCC(C)CO` (stereo not given), the “odorant receptor agonist call” value was “inactive”. `CCCCCCCCCCCCCC(=O)OCC` was tested, and the “odorant receptor agonist call” value was “inactive”. `CCCCCCCCCC(=O)OCC` was tested, and the “odorant receptor agonist call” value was “inactive”. With `CCC(O)CC` the “odorant receptor agonist call” value was “inactive”. `CCCCCCCCCCCCCC(=O)O` was tested, and the “odorant receptor agonist call” value was “inactive”. In the case of `CCCCCCCCCCCC(=O)OCC`, the “odorant receptor agonist call” value is reported as “inactive”. With `CCCCOCC(C)O` (stereo not given) the “odorant receptor agonist call” value was “inactive”. With `CCCCCCCCCCCCCCCCCC(=O)OC` the “odorant receptor agonist call” value was “inactive”. For `CCCCCCCCCCCCCCCCCC(=O)OCC`, the “odorant receptor agonist call” value was “inactive”. `CCCCCCCCCCCCCCCC(=O)OC` was tested, and the “odorant receptor agonist call” value was “inactive”. `C=C(C)C1CC=C(C)CC1` (stereo not given) was tested, and the “odorant receptor agonist call” value was “inactive”. In the case of `CCCCC(=O)C(C)=O`, the “odorant receptor agonist call” value is reported as “inactive”. `CCCCCCCCCCCCCCCC(=O)OCC` was tested, and the “odorant receptor agonist call” value was “inactive”. With `O=c1ccc2ccccc2o1` the “odorant receptor agonist call” value was “inactive”. For `CCCO`, the “odorant receptor agonist call” value was “inactive”.
